From ChEMBL document CHEMBL1137457, “5'-O-masked 2'-deoxyadenosine analogues as lead compounds for hepatitis C virus (HCV) therapeutic agents” (Bioorg Med Chem, 2007)

How the values were obtained:
[1] = system: Hepatitis C virus; assay: Inhibition of HCV replication in Huh7 cells after 48 hrs by luciferase assay; format: functional, organism-based, Hepacivirus hominis; details: Huh-7, 48 h
How it was run: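 HCV subgenomic replicon cells carrying luciferase reporter; replicon inhibition read by luciferase after two-day incubation with compound; EC50 averaged from at least three independent experiments.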

[2] = Cytotoxicity against Huh7 cells by XTT assay; format: cell-based; details: human, huh-7
How it was run: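 Cytotoxicity in the replicon-bearing cells measured by XTT tetrazolium assay per manufacturer's protocol; CC50 averaged from at least three independent experiments.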

[3] = Antiviral index, ratio of CC50 for Huh7 cells to EC50 for HCV replication; format: functional, Huh-7
How it was run: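 Antiviral index calculated as 50% toxic dose (XTT, replicon cells) divided by 50% effective dose (luciferase replicon read-out after two days); from at least three independent experiments.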

| Compound | EC50 [1] | CC50 [2] | Ratio CC50/EC50 [3] |
| --- | --- | --- | --- |
| O[C@H]1C[C@H](n2cnc3c(Cl)ncnc32)O[C@@H]1COCc1ccccc1 | 17.7 µM | 178 µM | 10.1 |
| CN(C)c1ncnc2c1ncn2[C@H]1C[C@H](O)[C@@H](COC(=O)c2ccccc2)O1 | 22.3 µM | > 200 µM | >9 |
| CSc1ncnc2c1ncn2[C@H]1C[C@H](O)[C@@H](COC(=O)c2ccccc2)O1 | > 100 µM |  |  |
| O=C(OC[C@@H]1C[C@@H](O)[C@H](n2cnc3c(Cl)ncnc32)O1)c1ccccc1 | 38.1 µM | 70.5 µM | 1.9 |
| CC(C)(C)C(=O)OC[C@H]1O[C@@H](n2cnc3c(Cl)ncnc32)C[C@@H]1O | 28 µM | 177 µM | 6.3 |
| COc1ccc(C(=O)OC[C@H]2O[C@@H](n3cnc4c(Cl)ncnc43)C[C@@H]2O)cc1 | 8.4 µM | 76.4 µM | 9.1 |
| Cc1cc(C)c(C(=O)OC[C@H]2O[C@@H](n3cnc4c(Cl)ncnc43)C[C@@H]2O)c(C)c1 | > 50 µM | 91 µM | <1.8 |
| O=C(OC[C@H]1C[C@@H](n2cnc3c(Cl)ncnc32)[C@@H]1CO)c1ccccc1 | 6.4 µM | 20 µM | 3.1 |
| O=C(OC[C@H]1O[C@@H](n2cnc3c(Cl)ncnc32)[C@H](O)[C@@H]1O)c1ccccc1 | 41 µM | 97.3 µM | 2.4 |
| O=C(OC[C@H]1O[C@@H](n2cnc3c(Cl)ncnc32)C[C@@H]1O)c1ccccc1 | 6.1 µM | 111 µM | 18.2 |
| OC[C@H]1O[C@@H](n2cnc3c(Cl)ncnc32)C[C@@H]1O | 47.2 µM | 173 µM | 3.7 |
| OC[C@@H]1C[C@@H](O)[C@H](n2cnc3c(Cl)ncnc32)O1 | 64.1 µM | > 200 µM | >3.1 |
| OCC(CO)CCn1cnc2c(Cl)ncnc21 | 80.8 µM | > 200 µM | >2.5 |
| Nc1ncnc2c1ncn2[C@H]1C[C@H](O)[C@@H](COC(=O)c2ccccc2)O1 | 105 µM | > 200 µM | >1.9 |
| O=C(OC[C@H]1O[C@@H](n2cnc3c(O)ncnc32)C[C@@H]1O)c1ccccc1 | > 100 µM |  |  |
| OC[C@H]1C[C@@H](n2cnc3c(Cl)ncnc32)[C@@H]1CO | 46.1 µM | > 200 µM | 4.3 |
| O=C(OCC(CO)CCn1cnc2c(Cl)ncnc21)c1ccccc1 (configuration not stated) | 13.3 µM | 108 µM | 8.1 |
| CCCC(=O)OC[C@H]1O[C@@H](n2cnc3c(Cl)ncnc32)C[C@@H]1O | 30.3 µM | > 200 µM | >6.6 |
| C=CCOC[C@H]1O[C@@H](n2cnc3c(Cl)ncnc32)C[C@@H]1O | 24.5 µM | 140 µM | 5.7 |
| OC[C@H]1O[C@@H](n2cnc3c(Cl)ncnc32)[C@H](O)[C@@H]1O | 31 µM | > 200 µM | >6.5 |
| O=S(=O)(OC[C@H]1O[C@@H](n2cnc3c(Cl)ncnc32)C[C@@H]1O)c1ccccc1 | 28.8 µM | 146 µM | 5.1 |
| NC(=O)c1ncn([C@@H]2O[C@H](CO)[C@@H](O)[C@H]2O)n1 [RIBAVIRIN] | 54.8 µM | > 200 µM | >3.7 |
